According to ChEMBL document CHEMBL1817668, “Synthesis of 6-[¹⁸F]fluoro-PBR28, a novel radiotracer for imaging the TSPO 18 kDa with PET” (Bioorg Med Chem Lett, 2011):
Active and inactive are the calls of the source. The rule behind the calls is not given here.

Columns and labels:
[1] = organism: Rattus norvegicus; test: Ex vivo binding affinity to TSPO in AMPA lesioned rat assessed as increase in ipsi to contralateral ratio by auto radiography; format: functional, organism-based
[2] = organism: Rattus norvegicus; test: Displacement of [3H]Flunitrazepam from CBR in rat cerebral cortex at 0.1 uM; format: tissue-based
Outline: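 Competition binding against [3H]flunitrazepam, a reference central benzodiazepine receptor ligand, in a rat cerebral cortex homogenate screen. […]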

[3] = target: T1, Translocator protein (Rattus norvegicus, UniProt P16257); test: Displacement of [3H]PK11195 from TSPO in rat heart membrane homogenate; format: cell membranes
T1 sequence (P16257 whole entry, looked up): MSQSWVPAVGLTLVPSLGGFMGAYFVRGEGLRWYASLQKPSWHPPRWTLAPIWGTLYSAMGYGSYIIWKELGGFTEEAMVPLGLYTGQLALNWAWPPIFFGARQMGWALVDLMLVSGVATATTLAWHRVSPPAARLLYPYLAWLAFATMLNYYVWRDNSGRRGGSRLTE

[4] = target: T1, Translocator protein; test: Displacement of [3H]PK11195 from TSPO in rat kidney mitochondrial fraction; format: tissue-based
[5] = target: Translocator protein (Homo sapiens, UniProt P30536); test: Displacement of [3H]PK11195 from TSPO in human HEK293 mitochondrial fraction
Translocator protein (Homo sapiens, UniProt P30536), sequence (P30536 whole entry): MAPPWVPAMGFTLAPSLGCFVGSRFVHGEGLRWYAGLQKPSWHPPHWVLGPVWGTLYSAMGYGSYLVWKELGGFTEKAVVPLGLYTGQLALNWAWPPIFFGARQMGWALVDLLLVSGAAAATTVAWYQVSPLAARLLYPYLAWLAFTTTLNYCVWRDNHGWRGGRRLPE

[6] = test system: C6; test: Induction of pregnenolone synthesis in rat C6 cells at 40 uM after 2 hrs by ELISA relative to control; format: functional
Outline: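 Rat C6 glioma cells were exposed to ligand at 40 μM. Released pregnenolone was measured by competitive ELISA and expressed as % above control. Mean ± SEM of at least three independent experiments.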

[7] = test system: Striatum; test: Drug uptake in AMPA lesioned rat striatum after 1-2 mins post injection; format: ADME, tissue-based; conditions: in vivo
[8] = test system: Striatum; test: Drug uptake in rat striatum after 1-2 mins post injection; format: ADME, tissue-based; conditions: in vivo
[9] = Octanol-buffer partition coefficient, log D of the compound at pH 7.4 by shake flask method; format: physicochemical
Outline: (§1)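 Shake-flask partition of the [18F]-labelled radioligand. Log D7.4 was measured between n-octanol and buffer pH 7.4, and log P between n-octanol and water.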

[10] = Octanol-water partition coefficient, log P of the compound by shake flask method; format: physicochemical; outline: as §1
[11] = test system: Brain; test: Ratio of drug uptake in ipsi to contralateral side of AMPA lesioned rat brain after 60 mins post injection; format: ADME, tissue-based; conditions: in vivo, 1 h
Outline: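 MicroPET imaging of rats with AMPA-induced brain lesions after injection of the fluorine-18-labelled radiotracer. Uptake in the lesioned (ipsilateral) striatal area is compared with the corresponding area of the intact contralateral hemisphere at 60 min post-injection. Time-activity curves are followed for lesioned and non-lesioned striatum over the scan.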

SMILES | Activity [1] | Activity [6] [%] | Drug uptake [7] | Drug uptake [8] | further results
CCOC(=O)c1ncn2c1CN(C)C(=O)c1cc(F)ccc1-2 | Active |  |  |  | 
COc1ccccc1CN(C(C)=O)c1cnc(F)cc1Oc1ccccc1 | inactive | 16.45 |  |  | Activity [2]: < 10%; Ki [3]: 0.44 nM; Ki [4]: 3.9 nM; Ki [5]: 1.19 nM; Activity ([1]; tested as the 18F-labelled form): Active
CCC(C)N(C)C(=O)c1cc2ccccc2c(-c2ccccc2Cl)n1 (configuration not stated) [PK-11195] | inactive | 37 |  |  | 
CCC(C)N([11CH3])C(=O)c1cc2ccccc2c(-c2ccccc2Cl)n1 (configuration not stated) |  |  | Active | Active | 
COc1ccccc1CN(C(C)=O)c1cnc([18F])cc1Oc1ccccc1 |  |  | Active | Active | logD [9]: 2.82; logP [10]: 2.77; Ratio [11]: 2.2
